Data taken from PMC12239073 (Molecular Pharmaceutics, 2025).

Legend:
[1] = pH of saturated solutions in biorelevant media; assay type: physicochemical; conditions: 24 h, 37 °C, pH probe; for pH of saturated solution in FaSSGF: excess solid in FaSSGF, initial pH 1.6; for pH of saturated solution in FaSSGF / pH of saturated solution in FaSSIF / pH of saturated solution in FeSSIF: 350 rpm, n = 3; for pH of saturated solution in FaSSIF: excess solid in FaSSIF, initial pH 6.5; for pH of saturated solution in FeSSIF: excess solid in FeSSIF, initial pH 5.0
In short: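 Excess solid was added separately to 1 mL of each medium: FaSSIF (pH 6.5; NaTC 3 mM, lecithin 0.75 mM), FeSSIF (pH 5.0; 15 mM, 3.75 mM), FaSSGF (pH 1.6; 0.08 mM, 0.02 mM), or blank versions without NaTC and lecithin. Samples were shaken at 350 rpm for 24 h at 37 °C, then read with a pH probe. Triplicate; mean ± standard deviation, n = 3.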

[2] = Saturation; assay type: physicochemical; conditions: 24 h, 37 °C, in words; for saturation solubility in gastric media, rank among the media: FaSSGF and blank FaSSGF, pH 1.6
[3] = approximate, from the literature; ref not given; cited from earlier work

| Compound | pH of media in the presence of excess material, all media investigated ([1]; FaSSIF, FeSSIF, FaSSGF and blank equivalents) | saturation solubility in gastric media, rank among the media [2] | pH of saturated solution in FaSSGF [1] | pH of saturated solution in FaSSIF [1] | pH of saturated solution in FeSSIF [1] | pKa [3] | saturation solubility in FaSSIF, rank among the media ([2]; FaSSIF, pH 6.5) |
| --- | --- | --- | --- | --- | --- | --- | --- |
| insulin: recombinant human insulin procured from Merck KGaA, used as model peptide | did not appear to impact media pH | highest solubility |  |  |  |  |  |
| O=C([O-])CCCCCCCNC(=O)c1ccccc1O.[Na+] [SNAC, salcaprozate sodium] |  | lowest | 7.6 | 7.9 | 7.7 | approximately 5 | highest |
| CCCCCCCCCC(=O)[O-].[Na+] [C10, sodium caprate] |  |  | 9.2 | 9.0 | 8.8 | approximately 5 |  |
